The target in assay [1] is Phosphodiesterase, PDE1/PDE5 (Homo sapiens) (UniProt O76074+P54750+Q01064+Q14123). As to the kind of experiment: Relative binding to Phosphodiesterase 1 and Phosphodiesterase 5, ratio of IC50. Format: protein assay.
Assay [2] addresses Phosphodiesterases; PDE5 & PDE6 (Homo sapiens) (UniProt O76074+Q13956+P18545+P35913+O43924+P16499+P51160). In words: Relative binding to Phosphodiesterase 6 and Phosphodiesterase 5, ratio of IC50. Format: protein assay.
For assay [3], the target named is T1, cGMP-specific 3',5'-cyclic phosphodiesterase (Homo sapiens, UniProt O76074). As to the kind of experiment: Percentage inhibition of human phosphodiesterase 5 at 100 nM.
Assay [4] deals with T1, cGMP-specific 3',5'-cyclic phosphodiesterase. As to the kind of experiment: Inhibition of human phosphodiesterase 5.
Assay [5] is described as follows: Inhibitory concentration against human phosphodiesterase 8 activity. The method in brief:
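Scintillation proximity assay using a cAMP-PDE SPA kit, with 0.05 μM cAMP as substrate.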

Another assay addresses Phosphodiesterase 1 (Homo sapiens, UniProt P54750+Q01064+Q14123). As to the kind of experiment: Inhibition of human phosphodiesterase 1. Format: protein assay.
The target in assay [6] is cGMP-dependent 3',5'-cyclic phosphodiesterase (Homo sapiens, UniProt O00408). In words: Inhibition of human phosphodiesterase 2.
The target in another assay is Phosphodiesterase 3 (Homo sapiens, UniProt Q14432+Q13370). As to the kind of experiment: Inhibition of human phosphodiesterase 3. Type of assay: protein assay.
A further assay addresses Phosphodiesterase 7 (Homo sapiens, UniProt Q13946+Q9NP56). In words: Inhibition of human phosphodiesterase 7. Type of assay: protein assay.
In assay [7] the target is cAMP and cAMP-inhibited cGMP 3',5'-cyclic phosphodiesterase 10A (Homo sapiens, UniProt Q9Y233). As to the kind of experiment: Inhibitory concentration against human phosphodiesterase 10.
Assay [8] deals with High affinity cGMP-specific 3',5'-cyclic phosphodiesterase 9A (Homo sapiens, UniProt O76083). In words: Inhibition of Phosphodiesterase 9.
Assay [9] concerns the target Dual 3',5'-cyclic-AMP and -GMP phosphodiesterase 11A (Homo sapiens, UniProt Q9HCR9). In words: Inhibition of human phosphodiesterase 11.
In a further assay the target is Phosphodiesterase 4 (Homo sapiens, UniProt P27815+Q08499+Q07343+Q08493). In words: Inhibition of human phosphodiesterase 4. Type of assay: protein assay.
A further assay deals with Phosphodiesterase 6. In words: Inhibition of human phosphodiesterase 6. Type of assay: protein assay.

pIC50: −log10 of the molar value.

Sequence of cGMP-dependent 3',5'-cyclic phosphodiesterase (O00408 whole entry): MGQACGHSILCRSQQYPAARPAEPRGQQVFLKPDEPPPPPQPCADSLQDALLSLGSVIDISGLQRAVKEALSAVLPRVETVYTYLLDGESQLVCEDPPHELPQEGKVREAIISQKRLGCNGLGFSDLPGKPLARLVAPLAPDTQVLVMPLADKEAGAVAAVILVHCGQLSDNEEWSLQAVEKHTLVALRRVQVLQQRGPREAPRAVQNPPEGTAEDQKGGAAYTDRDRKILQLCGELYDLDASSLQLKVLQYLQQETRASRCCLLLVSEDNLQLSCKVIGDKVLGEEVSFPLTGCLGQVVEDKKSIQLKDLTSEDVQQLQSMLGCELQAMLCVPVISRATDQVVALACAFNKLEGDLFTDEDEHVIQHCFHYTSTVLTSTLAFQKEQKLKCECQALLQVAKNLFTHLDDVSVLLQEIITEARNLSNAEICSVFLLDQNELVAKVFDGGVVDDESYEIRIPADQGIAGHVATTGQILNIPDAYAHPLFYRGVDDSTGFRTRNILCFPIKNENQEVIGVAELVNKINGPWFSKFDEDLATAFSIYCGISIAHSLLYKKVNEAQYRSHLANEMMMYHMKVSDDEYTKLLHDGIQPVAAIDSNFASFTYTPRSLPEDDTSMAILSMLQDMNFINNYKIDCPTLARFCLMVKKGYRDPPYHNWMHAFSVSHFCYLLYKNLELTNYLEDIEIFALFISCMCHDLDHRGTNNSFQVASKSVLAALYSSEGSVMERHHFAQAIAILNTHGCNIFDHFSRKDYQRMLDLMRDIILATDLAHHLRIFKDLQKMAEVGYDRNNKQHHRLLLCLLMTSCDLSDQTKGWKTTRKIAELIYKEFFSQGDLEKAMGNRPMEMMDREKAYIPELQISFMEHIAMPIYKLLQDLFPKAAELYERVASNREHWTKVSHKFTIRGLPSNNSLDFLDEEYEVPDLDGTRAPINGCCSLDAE
Sequence of cAMP and cAMP-inhibited cGMP 3',5'-cyclic phosphodiesterase 10A (Q9Y233 whole entry): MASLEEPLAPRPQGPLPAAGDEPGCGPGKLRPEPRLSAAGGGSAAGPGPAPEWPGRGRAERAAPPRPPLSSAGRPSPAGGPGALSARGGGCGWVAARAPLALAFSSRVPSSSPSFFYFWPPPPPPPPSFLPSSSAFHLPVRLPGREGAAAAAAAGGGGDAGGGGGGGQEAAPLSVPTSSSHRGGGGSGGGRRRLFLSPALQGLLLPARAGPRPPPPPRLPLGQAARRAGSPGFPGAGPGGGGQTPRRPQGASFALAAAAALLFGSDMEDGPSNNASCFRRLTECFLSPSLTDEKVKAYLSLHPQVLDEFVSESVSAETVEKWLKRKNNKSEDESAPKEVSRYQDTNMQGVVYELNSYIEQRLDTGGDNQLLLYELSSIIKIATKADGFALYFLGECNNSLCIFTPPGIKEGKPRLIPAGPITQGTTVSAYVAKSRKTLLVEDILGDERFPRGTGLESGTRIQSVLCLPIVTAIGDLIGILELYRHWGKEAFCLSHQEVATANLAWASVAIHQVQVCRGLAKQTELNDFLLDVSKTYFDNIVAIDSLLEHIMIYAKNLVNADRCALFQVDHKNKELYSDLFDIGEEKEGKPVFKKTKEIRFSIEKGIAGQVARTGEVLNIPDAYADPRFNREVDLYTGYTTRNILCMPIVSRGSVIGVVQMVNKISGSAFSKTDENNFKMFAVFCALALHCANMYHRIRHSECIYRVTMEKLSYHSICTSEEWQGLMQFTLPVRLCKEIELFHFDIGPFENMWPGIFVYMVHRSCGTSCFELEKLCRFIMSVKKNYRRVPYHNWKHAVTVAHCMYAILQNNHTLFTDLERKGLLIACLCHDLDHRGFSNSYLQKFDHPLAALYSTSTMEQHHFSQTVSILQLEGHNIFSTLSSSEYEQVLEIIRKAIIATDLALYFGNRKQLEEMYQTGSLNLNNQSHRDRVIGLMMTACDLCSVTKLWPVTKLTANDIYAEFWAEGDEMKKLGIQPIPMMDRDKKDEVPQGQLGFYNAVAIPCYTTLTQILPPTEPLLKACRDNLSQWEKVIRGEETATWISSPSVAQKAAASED
Sequence of High affinity cGMP-specific 3',5'-cyclic phosphodiesterase 9A (O76083 whole entry): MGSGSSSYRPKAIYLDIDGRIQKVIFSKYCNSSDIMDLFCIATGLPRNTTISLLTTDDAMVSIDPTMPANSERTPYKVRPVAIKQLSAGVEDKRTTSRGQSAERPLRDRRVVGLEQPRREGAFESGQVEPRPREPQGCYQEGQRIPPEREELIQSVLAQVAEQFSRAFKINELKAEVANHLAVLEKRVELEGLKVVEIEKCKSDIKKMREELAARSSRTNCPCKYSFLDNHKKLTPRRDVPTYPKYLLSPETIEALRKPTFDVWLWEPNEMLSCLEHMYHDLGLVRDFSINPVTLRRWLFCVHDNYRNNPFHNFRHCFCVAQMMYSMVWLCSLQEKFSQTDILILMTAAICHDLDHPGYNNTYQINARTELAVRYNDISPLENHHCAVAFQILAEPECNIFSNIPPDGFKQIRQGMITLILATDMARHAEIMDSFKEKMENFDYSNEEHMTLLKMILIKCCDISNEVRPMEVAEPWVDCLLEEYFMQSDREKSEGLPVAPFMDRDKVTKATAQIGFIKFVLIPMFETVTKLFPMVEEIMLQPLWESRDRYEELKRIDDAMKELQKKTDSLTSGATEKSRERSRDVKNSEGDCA
Sequence of Dual 3',5'-cyclic-AMP and -GMP phosphodiesterase 11A (Q9HCR9 whole entry): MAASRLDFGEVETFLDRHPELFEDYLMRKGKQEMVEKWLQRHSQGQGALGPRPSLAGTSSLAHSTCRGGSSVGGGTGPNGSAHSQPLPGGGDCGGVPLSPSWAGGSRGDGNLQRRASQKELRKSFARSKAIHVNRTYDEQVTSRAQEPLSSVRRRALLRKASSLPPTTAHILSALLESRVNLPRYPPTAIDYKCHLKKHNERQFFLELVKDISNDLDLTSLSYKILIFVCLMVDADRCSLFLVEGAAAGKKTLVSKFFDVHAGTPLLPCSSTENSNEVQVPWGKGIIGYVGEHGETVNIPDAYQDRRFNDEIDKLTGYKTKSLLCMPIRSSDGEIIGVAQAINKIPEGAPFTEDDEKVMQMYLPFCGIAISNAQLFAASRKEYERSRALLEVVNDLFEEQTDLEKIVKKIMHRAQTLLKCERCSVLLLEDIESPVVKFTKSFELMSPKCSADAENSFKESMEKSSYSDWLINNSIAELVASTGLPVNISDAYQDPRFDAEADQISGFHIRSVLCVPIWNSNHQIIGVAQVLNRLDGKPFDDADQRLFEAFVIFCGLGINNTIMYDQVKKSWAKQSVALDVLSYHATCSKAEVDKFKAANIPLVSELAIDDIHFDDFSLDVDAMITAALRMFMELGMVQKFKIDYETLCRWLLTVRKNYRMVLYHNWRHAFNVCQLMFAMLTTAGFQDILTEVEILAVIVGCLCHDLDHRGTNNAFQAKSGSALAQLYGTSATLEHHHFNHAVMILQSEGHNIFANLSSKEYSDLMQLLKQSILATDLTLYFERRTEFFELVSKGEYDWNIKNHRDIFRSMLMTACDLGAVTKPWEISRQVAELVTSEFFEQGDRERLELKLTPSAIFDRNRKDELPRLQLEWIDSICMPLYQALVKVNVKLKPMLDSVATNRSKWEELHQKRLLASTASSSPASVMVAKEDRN

For the molecule `CCN1C(=O)c2[nH]c(Cc3ccccc3)nc2N2C[C@@H](Cc3ccccc3)N=C12`, the results for the Ratio in assay [1] and in assay [2] were > 2220 and 1.8, respectively.

In the case of `O=C1c2nc(Cc3ccccc3)[nH]c2N2C[C@@H](Cc3ccccc3)N=C2N1C1CC1`, the inhibition in assay [3] came out at 21%.

In turn, `CCN1C(=O)c2nc(Br)n(Cc3ccc(OC)cc3)c2N2C[C@@H](Cc3ccccc3)N=C12` gave a pIC50 in assay [4] of 7.32. Besides, the Ratio in assay [2] came out at 7.8.

In the case of `CCCc1nn(C)c2c(=O)[nH]c(-c3cc(S(=O)(=O)N4CCN(C)CC4)ccc3OCC)nc12`, the negative-log IC50 (pIC50) in assay [5] was < 5.00.

In assay [4], `CCN1C(=O)c2nc(Cc3ccccc3)n(Cc3ccc(O)cc3)c2N2C[C@@H](Cc3ccccc3)N=C12` showed a negative-log IC50 (pIC50) of 7.55. In addition, in [2], the Ratio was 7.9.

`CN1C(=O)c2[nH]c(Cc3ccccc3)nc2N2C1=N[C@@H]1CCC[C@@H]12`: in assay [1], the Ratio was determined as 1.3.

In turn, `CCN1C(=O)c2c(nc(I)n2Cc2ccccc2)N2C[C@@H](Cc3ccccc3)N=C12` came in with an inhibition in assay [3] of 32%.

In the case of `CCN1C(=O)c2[nH]c(Cc3ccccc3)nc2N2C1=N[C@@H]1CCC[C@@H]12`, in [4], the pIC50 is 7.72. For the same molecule, the Ratio in assay [1] amounted to 342.

On to `CCN1C(=O)c2nc(Cc3ccccc3)n(Cc3ccccc3)c2N2C[C@@H](Cc3ccccc3)N=C12`, for which the Ratio in [1] was > 313; in assay [2] it was 5.3.

As to `CON1C(=O)c2nc(Cc3ccccc3)n(Cc3ccccc3)c2N2C[C@@H](Cc3ccccc3)N=C12`, the inhibition in assay [3] turned out to be 17%.

In the case of `CCN1C(=O)c2c(nc(Cc3ccccc3)n2Cc2ccc(OC)cc2)N2C[C@@H](Cc3ccccc3)N=C12`, in [4], the pIC50 was 6.89. The Ratio in assay [2] is 1.8.

For the molecule `CN1CC(=O)N2[C@H](c3ccc4c(c3)OCO4)c3[nH]c4ccccc4c3C[C@@H]2C1=O`, the 50% inhibitory concentration (IC50) against Phosphodiesterase 1, at Phosphodiesterase 3 and on Phosphodiesterase 7 was > 10000 nM in each case. The negative logarithm of the IC50 (pIC50) in assay [6], in assay [7], in assay [8] and in assay [5] was < 5.00 in each case.

Take `CCN1C(=O)c2nc(C#Cc3ccccc3)n(Cc3ccc(OC)cc3)c2N2C[C@@H](Cc3ccccc3)N=C12`: the negative-log IC50 (pIC50) in [4] is 7.70. Also, the Ratio in [2] is 4.5.

Regarding `CCCc1nc(C)c2c(=O)nc(-c3cc(S(=O)(=O)N4CCN(CC)CC4)ccc3OCC)[nH]n12`, the pIC50 was < 5.00 in [6], 6.10 in assay [7], < 5.00 in [5] and 6.89 in assay [9].

Take `CCCN1C(=O)c2[nH]c(Cc3ccccc3)nc2N2C[C@@H](Cc3ccccc3)N=C12`: the inhibition in [3] is 25%.

In assay [4], `CCN1C(=O)c2nc(CCc3ccccc3)n(Cc3ccccc3)c2N2C[C@@H](Cc3ccccc3)N=C12` showed a negative-log IC50 (pIC50) of 7.13. The Ratio in assay [2] came to 7.4.

For the molecule `CCN1C(=O)c2nc(C#Cc3ccccc3)n(Cc3ccccc3)c2N2C[C@@H](Cc3ccccc3)N=C12`, the Ratio in assay [1] is > 303; in assay [2], 15.

As for `CC[C@@H]1CN2C(=N1)N(CC)C(=O)c1nc(Cc3ccccc3)n(Cc3ccccc3)c12`, the inhibition in assay [3] is 4%.

Consider `CCN1C(=O)c2c(nc(I)n2Cc2ccc(O)cc2)N2C[C@@H](Cc3ccccc3)N=C12`, for which, in [4], the pIC50 is 8.48. The Ratio in assay [2] came to 93.9.

In the case of `CCC[C@@H]1CN2C(=N1)N(CC)C(=O)c1[nH]c(Cc3ccccc3)nc12`, the negative logarithm of the IC50 (pIC50) in assay [4] is 7.22. The Ratio was > 167 in [1] and 0.7 in [2].

Turning to `CCN1C(=O)c2nc(Cc3ccccc3)n(Cc3ccccc3)c2N2C[C@@H](c3ccccc3)N=C12`, the pIC50 in [4] is 7.40. Moreover, the Ratio in assay [2] was 1.3.

Take `Oc1nc2n(c3nc(Cc4ccccc4)nc1-3)C[C@@H](Cc1ccccc1)N2`: the inhibition in assay [3] was 22%.

`O=C1c2[nH]c(Cc3ccccc3)nc2N2C[C@@H](Cc3ccccc3)N=C2N1CC(F)(F)F` returned an inhibition in assay [3] of 34%.

For the molecule `CCN1C(=O)c2ncn(Cc3ccccc3)c2N2C[C@@H](Cc3ccccc3)N=C12`, in assay [4], the pIC50 was 6.70. Besides, the Ratio in assay [2] was determined as 5.

Molecule `CCN1C(=O)c2c(nc(Cc3ccccc3)n2Cc2ccccc2)N2C[C@@H](Cc3ccccc3)N=C12` gave an inhibition in [3] of 23%.

In turn, `CCN1C(=O)c2c(nc(C)n2Cc2ccc(O)cc2)N2C[C@@H](Cc3ccccc3)N=C12` had a negative logarithm of the IC50 (pIC50) in assay [4] of 7.82. Also, the Ratio in assay [2] worked out at 40.

In [4], `CCN1C(=O)c2c(nc(Cc3ccccc3)n2Cc2ccc(O)cc2)N2C[C@@H](Cc3ccccc3)N=C12` had a negative logarithm of the IC50 (pIC50) of 7.54. For the same molecule, in assay [2], the Ratio was 7.4.

`CCN1C(=O)c2c(nc(Cl)n2Cc2ccc(O)cc2)N2C[C@@H](Cc3ccccc3)N=C12` gave a pIC50 in assay [4] of 8.64. Moreover, the figures for the Ratio in assay [1] and in [2] were > 4350 and 93.5, respectively.

Consider `CC(C)N1C(=O)c2[nH]c(Cc3ccccc3)nc2N2C[C@@H](Cc3ccccc3)N=C21`, for which the pIC50 in [4] is 7.66. Moreover, the Ratio in [2] came out at 4.

In assay [3], `O=C1c2nc(Cc3ccccc3)n(Cc3ccccc3)c2N2C[C@@H](Cc3ccccc3)N=C2N1CC(F)(F)F` returned an inhibition of 7%.

In assay [4], `CCN1C(=O)c2c(nc(C#Cc3ccccc3)n2Cc2ccccc2)N2C[C@@H](Cc3ccccc3)N=C12` had a pIC50 of 7.40. Besides, in assay [2], the Ratio worked out at 3.6.

As to `O=C1c2nc(Cc3ccccc3)n(Cc3ccccc3)c2N2C[C@@H](Cc3ccccc3)N=C2N1C1CC1`, the inhibition in assay [3] worked out at 12%.

In turn, `CCC[C@@H]1CN2C(=N1)N(CC)C(=O)c1nc(Cc3ccccc3)n(Cc3ccccc3)c12` gave a negative logarithm of the IC50 (pIC50) in assay [4] of 7.46. Besides, the values for the Ratio in [1] and in assay [2] were > 286 and 4.9, respectively.

In [4], `CCN1C(=O)c2c(nc(C#Cc3ccccc3)n2Cc2ccc(O)cc2)N2C[C@@H](Cc3ccccc3)N=C12` had a pIC50 of 8.28. Further, the Ratio in assay [2] amounted to 19.8.

Take `CN1C(=O)c2[nH]c(Cc3ccccc3)nc2N2C[C@@H](Cc3ccccc3)N=C12`: the pIC50 in assay [4] was 7.00. The Ratio in [1] was 11; in [2], 2.3.

On to `C=CCN1C(=O)c2nc(Cc3ccccc3)n(Cc3ccccc3)c2N2C[C@@H](Cc3ccccc3)N=C12`, for which the inhibition in assay [3] came to 17%.

Consider `CCN1C(=O)c2nc(Cl)n(Cc3ccccc3)c2N2C[C@@H](Cc3ccccc3)N=C12`, for which the pIC50 in assay [4] is 7.22. Besides, the Ratio in assay [2] was 7.3.

`CCN1C(=O)c2nc(Cc3ccccc3)n(Cc3ccc(OC)cc3)c2N2C[C@@H](Cc3ccccc3)N=C12` showed a pIC50 in assay [4] of 7.42. Further, the Ratio in assay [2] was 7.5.

With `CCN1C(=O)c2c(nc(C#Cc3ccccc3)n2Cc2ccc(OC)cc2)N2C[C@@H](Cc3ccccc3)N=C12`, the negative logarithm of the IC50 (pIC50) in [4] is 7.85. The Ratio in assay [2] is 1.7.

`CC[C@@H]1CN2C(=N1)N(CC)C(=O)c1[nH]c(Cc3ccccc3)nc12` had a negative logarithm of the IC50 (pIC50) in assay [4] of 7.48. Also, the Ratio in assay [1] is > 303; in assay [2], 2.4.

For `CCN1C(=O)c2c(nc(Br)n2Cc2ccc(OC)cc2)N2C[C@@H](Cc3ccccc3)N=C12`, the Ratio in assay [2] was found to be 4.8.

On to `CN1C(=O)c2nc(Cc3ccccc3)n(Cc3ccccc3)c2N2C[C@@H](Cc3ccccc3)N=C12`, for which the inhibition in [3] came out at 6%.

`CCN1C(=O)c2nc(C#Cc3ccccc3)n(Cc3ccc(O)cc3)c2N2C[C@@H](Cc3ccccc3)N=C12`: the pIC50 in assay [4] was 8.19. The Ratio in [1] is > 1540; in assay [2], 23.

For `CC(C)N1C(=O)c2nc(Cc3ccccc3)n(Cc3ccccc3)c2N2C[C@@H](Cc3ccccc3)N=C21`, in assay [3], the inhibition was 13%.

With `CCN1C(=O)c2nc(Br)n(Cc3ccccc3)c2N2C[C@@H](Cc3ccccc3)N=C12`, the pIC50 in assay [4] was 6.84. Moreover, the Ratio in assay [2] was 4.5.

In assay [4], `CCN1C(=O)c2[nH]c(Cc3ccccc3)nc2N2C[C@@H](C(C)C)N=C12` gave a pIC50 of 7.55. For the same molecule, the results for the Ratio in assay [1] and in assay [2] were 59 and 1, respectively.

Take `CCN1C(=O)c2nc(Br)n(Cc3ccc(O)cc3)c2N2C[C@@H](Cc3ccccc3)N=C12`: the negative logarithm of the IC50 (pIC50) in assay [4] is 8.11. For the same molecule, the Ratio was > 1590 in assay [1] and 51.3 in assay [2].

`CCN1C(=O)c2c(nc(Br)n2Cc2ccc(O)cc2)N2C[C@@H](Cc3ccccc3)N=C12`: the half-maximal inhibitory concentration (IC50) on Phosphodiesterase 1 was > 10000 nM; on Phosphodiesterase 3, > 10000 nM; at Phosphodiesterase 4 it was 1400 nM; against Phosphodiesterase 6, 180 nM; on Phosphodiesterase 7 it was > 10000 nM. For the same molecule, the pIC50 was < 5.00 in assay [6]; 8.60 in assay [4]; 5.66 in assay [7]; < 5.00 in [8]; < 5.00 in assay [5]; 6.27 in assay [9]. The Ratio was > 4000 in assay [1] and 72 in assay [2].

The values above are taken from ChEMBL document CHEMBL1144389, “Optimization of purine based PDE1/PDE5 inhibitors to a potent and selective PDE5 inhibitor for the treatment of male ED” (Bioorg Med Chem Lett, 2005).
